Assay results as given in ChEMBL document CHEMBL1132860 (Bioorg Med Chem Lett, 2000).

What was measured:
[1] = biological target: T1, Alpha-2A adrenergic receptor (Homo sapiens, UniProt P08913); assay: Binding affinity at human Alpha-2A adrenergic receptor in CHO cells by [3H]rauwolscine (1 nM) displacement.; assay type: cell-based
T1 sequence (P08913 whole entry): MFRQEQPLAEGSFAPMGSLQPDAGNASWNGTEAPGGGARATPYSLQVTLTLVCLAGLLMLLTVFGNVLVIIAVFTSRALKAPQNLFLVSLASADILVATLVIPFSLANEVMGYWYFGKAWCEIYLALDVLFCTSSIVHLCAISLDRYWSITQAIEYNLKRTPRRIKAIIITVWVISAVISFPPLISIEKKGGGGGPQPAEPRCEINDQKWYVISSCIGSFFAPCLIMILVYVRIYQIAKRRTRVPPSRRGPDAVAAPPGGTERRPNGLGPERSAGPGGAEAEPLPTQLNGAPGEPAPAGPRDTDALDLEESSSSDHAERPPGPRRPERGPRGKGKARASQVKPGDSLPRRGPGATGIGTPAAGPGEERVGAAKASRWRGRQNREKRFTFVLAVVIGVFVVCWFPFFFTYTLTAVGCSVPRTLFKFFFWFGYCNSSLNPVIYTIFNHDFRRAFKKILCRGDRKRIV
Procedure, shortened: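 Membranes from CHO cells stably expressing the human receptor, with 1 nM [3H]rauwolscine as radioligand. Nonspecific binding was defined with 1 μM oxymethazoline. Compounds were tested over 10^-5 to 10^-11. Inhibition curves were fitted as sigmoids by non-linear regression using polynomials, and pIC50 (−log IC50) was read from the curves.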

[2] = biological target: T2, Alpha-2B adrenergic receptor (Homo sapiens, UniProt P18089); assay: Binding affinity at human Alpha-2B adrenergic receptor in CHO cells by [3H]rauwolscine (1 nM) displacement.; assay type: cell-based
T2 sequence (P18089 whole entry): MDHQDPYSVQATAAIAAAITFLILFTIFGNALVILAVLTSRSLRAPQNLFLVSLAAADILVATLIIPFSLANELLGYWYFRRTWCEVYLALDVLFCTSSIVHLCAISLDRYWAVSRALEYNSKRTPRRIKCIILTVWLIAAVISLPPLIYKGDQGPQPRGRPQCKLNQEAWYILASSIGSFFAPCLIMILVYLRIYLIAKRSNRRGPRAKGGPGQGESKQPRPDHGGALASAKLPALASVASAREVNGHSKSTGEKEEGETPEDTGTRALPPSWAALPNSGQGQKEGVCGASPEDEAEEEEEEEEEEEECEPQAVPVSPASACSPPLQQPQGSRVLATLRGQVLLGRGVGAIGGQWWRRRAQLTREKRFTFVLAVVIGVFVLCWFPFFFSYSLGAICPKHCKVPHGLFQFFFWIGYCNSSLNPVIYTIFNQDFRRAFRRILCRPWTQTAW

[3] = biological target: T3, Alpha-1A adrenergic receptor (Homo sapiens, UniProt P35348); assay: Binding affinity at human Alpha-1A adrenergic receptor in CHO cells uby [3H]prazosin (0.25 nM) displacement.; assay type: cell-based
T3 sequence (P35348 whole entry): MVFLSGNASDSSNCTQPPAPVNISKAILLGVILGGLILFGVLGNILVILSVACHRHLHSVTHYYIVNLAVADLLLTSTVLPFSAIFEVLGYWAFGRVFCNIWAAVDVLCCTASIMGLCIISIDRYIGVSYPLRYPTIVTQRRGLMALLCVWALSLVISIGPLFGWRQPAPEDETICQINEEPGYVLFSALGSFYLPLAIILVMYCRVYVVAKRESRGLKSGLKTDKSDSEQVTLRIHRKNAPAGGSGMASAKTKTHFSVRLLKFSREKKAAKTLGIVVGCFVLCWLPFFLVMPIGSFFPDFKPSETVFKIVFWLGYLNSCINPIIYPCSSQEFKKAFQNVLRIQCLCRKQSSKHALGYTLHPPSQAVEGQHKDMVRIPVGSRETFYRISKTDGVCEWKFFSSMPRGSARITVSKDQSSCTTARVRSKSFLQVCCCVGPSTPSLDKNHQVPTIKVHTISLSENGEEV

[4] = biological target: T4, Alpha-2C adrenergic receptor (Homo sapiens, UniProt P18825); assay: biochemical; assay type: cell-based, CHO
T4 sequence (P18825 whole entry): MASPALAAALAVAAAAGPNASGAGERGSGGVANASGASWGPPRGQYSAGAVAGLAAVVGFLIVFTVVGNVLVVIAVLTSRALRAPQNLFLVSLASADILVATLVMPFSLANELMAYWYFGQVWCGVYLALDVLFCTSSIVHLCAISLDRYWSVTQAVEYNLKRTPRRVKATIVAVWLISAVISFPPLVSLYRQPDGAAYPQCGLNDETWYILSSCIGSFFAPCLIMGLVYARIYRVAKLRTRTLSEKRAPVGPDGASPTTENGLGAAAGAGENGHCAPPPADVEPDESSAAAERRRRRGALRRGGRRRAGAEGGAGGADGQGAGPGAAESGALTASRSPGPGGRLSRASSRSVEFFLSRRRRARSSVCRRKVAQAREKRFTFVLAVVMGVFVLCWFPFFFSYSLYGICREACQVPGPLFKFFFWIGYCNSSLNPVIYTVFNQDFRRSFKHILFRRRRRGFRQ

Rattus norvegicus [5] = assay: Inhibition of Xylazine (15 mg/kg i.v.) induced loss of righting reflex in rats following i.v. administration.; assay type: functional; set-up: unit not given here
Rattus norvegicus [6] = assay: Inhibition of clonidine (0.04 mg/kg) induced anti diarrhoeal effects in rats following s.c. administration.; assay type: functional; set-up: unit not given here

Row | Structure (SMILES) | IC50 [1] | IC50 [2] | IC50 [3] | IC50 [4] | Activity (Rattus norvegicus [5]) | Activity (Rattus norvegicus [6])
1 | COc1cc2nc(C)c(CCN3CCc4oc5ccccc5c4C3)c(=O)n2cc1OC | 3.55 nM | 195 nM | 5250 nM | 57.5 nM | >10 | >0.63
2 | Cc1nc2c(Cl)cc(C(F)(F)F)cn2c(=O)c1CCN1CCc2oc3ccccc3c2C1 | 1.17 nM | 1.95 nM | 5890 nM | – | – | –
3 | O=c1c(CCN2CCc3oc4ccccc4c3C2)c(Cc2ccccc2)nc2ccccn12 | 2.19 nM | 4.17 nM | 204 nM | 2.69 nM | >10 | >2.5
4 | Cc1nc2c(O)cccn2c(=O)c1CCN1CCc2oc3ccccc3c2C1 | 0.692 nM | 1.74 nM | 245 nM | 1.62 nM | 5 | 2.5
5 | Cc1nc2c(Cl)cc(Cl)cn2c(=O)c1CCN1CCc2oc3ccccc3c2C1 | 0.589 nM | – | 2570 nM | – | >10 | >2.5
6 | Cc1nc2ccccn2c(=O)c1CCN1CCc2oc3c(Cl)cccc3c2C1 | 0.891 nM | 4.37 nM | 282 nM | 2.24 nM | 2.5 | 0.63
7 | Cc1nc2ccccn2c(=O)c1CCN1CCc2sc3ccccc3c2C1 | 1.74 nM | 11.5 nM | 214 nM | 14.1 nM | 2.5 | 10
8 | Cc1nc2ccccn2c(=O)c1CCN1CCc2oc3ccc(Cl)cc3c2C1 | 3.89 nM | 79.4 nM | – | 27.5 nM | 10 | >2.5
9 | Cc1nc2ccccn2c(=O)c1CCCN1CCc2oc3ccccc3c2C1 | 10.2 nM | 10.7 nM | 813 nM | 6.61 nM | >10 | >2.5
10 | Cc1ccn2c(=O)c(CCN3CCc4oc5ccccc5c4C3)c(C)nc2c1 | 0.447 nM | 2.57 nM | 112 nM | 1.2 nM | 0.63 | 2.5
11 | Cc1nc2c(C)cccn2c(=O)c1CCN1CCc2oc3ccccc3c2C1 | 0.603 nM | 2.14 nM | 692 nM | 1.32 nM | 10 | 2.5
12 | c1ccc2c(c1)OCC(C1=NCCN1)O2 (stereo not drawn) [IDAZOXAN] | – | – | – | – | 0.63 | 0.63
13 | Cc1nc2ccccn2c(=O)c1CCN1CCc2oc3ccccc3c2C1 [LUSAPERIDONE] | 0.55 nM | 2.57 nM | 347 nM | 1.7 nM | 0.04 | 0.31
14 | CN1CCN2c3ncccc3Cc3ccccc3C2C1 (stereo not drawn) [MIRTAZAPINE] | – | – | – | 200 nM | 2.5 | >10

Now from value to compound, other results behind:

Row | IC50 [1] | IC50 [2] | IC50 [3] | IC50 [4] | Structure (SMILES) | Activity (Rattus norvegicus [5]) | Activity (Rattus norvegicus [6])
15 | 0.339 nM | 2.63 nM | 240 nM | 0.851 nM | Cc1cc(C)n2c(=O)c(CCN3CCc4oc5ccccc5c4C3)c(C)nc2c1 | >10 | >2.5
16 | 0.347 nM | 1.55 nM | 288 nM | 1.29 nM | Cc1ccc2nc(C)c(CCN3CCc4oc5ccccc5c4C3)c(=O)n2c1 | 0.16 | 0.63
17 | 0.295 nM | 2.04 nM | 115 nM | 0.708 nM | COc1cccn2c(=O)c(CCN3CCc4oc5ccccc5c4C3)c(C)nc12 | 0.63 | 0.63
18 | 0.24 nM | 2.09 nM | 479 nM | 0.617 nM | Cc1nc2ccc(I)cn2c(=O)c1CCN1CCc2oc3ccccc3c2C1 | 10 | >2.5
19 | 0.288 nM | 1.48 nM | 398 nM | 1.07 nM | Cc1nc2cccc(C)n2c(=O)c1CCN1CCc2oc3ccccc3c2C1 | 0.63 | 2.5
20 | 0.355 nM | 1.35 nM | 891 nM | 0.692 nM | Cc1nc2ccc(Br)cn2c(=O)c1CCN1CCc2oc3ccccc3c2C1 | 0.16 | 2.5
21 | 0.214 nM | 0.955 nM | 724 nM | 0.724 nM | Cc1nc2ccc(Cl)cn2c(=O)c1CCN1CCc2oc3ccccc3c2C1 | 0.04 | 0.63
